# Most compounds without a hit are left out; they make up all but 4.8% or so of the library.
# 697 NFkB inh: inhibitors of PMA/ionomycin-induced NF-kB reporter, 697 cells, primary screen, B-cell NF-kB inhibitor project, cell-based, luminescence, uHTS. inhibition, % at 4 µM. actives 0.33% (n = 330,000). 697 B-cell NF-kB luciferase reporter, 16 h; in the data active means inhibition above about 35%
# HSF1 inh: HSF1 inhibitors in luciferase reporter cells, primary screen, cell-based, NIH3T3, luminescence. actives 0.77% (n = 300,000). activity change, negative = inhibition, % at 7.5 µM (by protocol). AID 2098, 2009. NIH3T3-HGL HSE-luciferase, MG132-induced, luminescence 8 h; stronger effect = lower value;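 active means more than half of replicate wells show activity change below -50%, luminescence cut by over half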;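 further: luciferase reports HSF-1 transcriptional activity via heat shock element; 0% = median of DMSO wells and -100% = zero luminescence signal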
# Jurkat NFkB inh: inhibitors of induced NF-kB luciferase reporter, primary screen, TCR NF-kB activation inhibitor project, cell-based, luminescence, uHTS; Jurkat, PMA/ionomycin-induced NF-kB luciferase reporter; inhibition, % at 4 µM; actives 0.53% (n = 330,000); AID 435003, 2010; in the data active means inhibition above about 50%
# HSF1 activator: HSF-1 activators, primary screen, NIH3T3-HGL cells, MG132 stress, luminescence, single point; NIH3T3-HGL HSF-1 luciferase reporter, 8 h; 100% = twice DMSO control signal; activation, % at 9 µM; actives 1.7% (n = 300,000);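 active means mean replicate activation of at least 50% with a set share of replicates each reaching 50%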;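 further: 0% = median of the neutral control wells and 100% = twice that signal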
# GPR7 antag: GPR7 receptor antagonists, primary screen, cell-based, fluorescence, single concentration; GPR7-expressing cells, fluorescence antagonist assay; inhibition, % at 4.4 µM; actives 1.1% (n = 290,000); AID 1861, 2009; in the data active means inhibition above about 16%, passing the limit was not always enough;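 further: cells stimulated with the agonist NPW; 0% = agonist with vehicle and 100% = vehicle without agonist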
# Target sequence (P48145 whole entry, looked up): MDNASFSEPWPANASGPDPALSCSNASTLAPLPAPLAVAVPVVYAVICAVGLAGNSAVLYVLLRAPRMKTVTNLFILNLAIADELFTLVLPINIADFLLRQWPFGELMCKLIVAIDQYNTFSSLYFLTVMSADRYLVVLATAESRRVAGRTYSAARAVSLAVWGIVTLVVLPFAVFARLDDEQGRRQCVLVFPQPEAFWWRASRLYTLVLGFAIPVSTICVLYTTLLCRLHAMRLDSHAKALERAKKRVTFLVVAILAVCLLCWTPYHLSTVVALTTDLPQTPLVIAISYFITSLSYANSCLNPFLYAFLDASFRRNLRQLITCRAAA
# T cruzi inh: inhibitors of intracellular T. cruzi growth, primary screen, luminescence, NIH3T3 host cells; AID 1885, 2009; T. cruzi beta-gal in NIH3T3, 90 h; actives 1.4% (n = 300,000); inhibition, % (test concentration not listed);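 active means mean inhibition across valid replicates above about 55%, limit read from the data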;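 further: signal also drops with host cell toxicity which is not excluded here; 0% = plate median of DMSO wells and 100% = zero luminescence signal; higher percent means less beta-gal luminescence so fewer parasites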
#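 Material: NIH/3T3 host cells with β-galactosidase reporter T. cruzi; Input: 5,000 host fibroblasts per well; Medium: DMEM, 2% fetal bovine serum; Compound: 50 nL DMSO compound solution per well; Schedule: 3 h host attachment, then at least 90 h co-culture; Detection: luminescent β-galactosidase signal after 60 min lysis.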
# The depositor's hits bear a star; x = not tested or not shown.
SMILES,697 NFkB inh,HSF1 inh,Jurkat NFkB inh,HSF1 activator,GPR7 antag,T cruzi inh
COc1ccc(CN2CCN(C(=O)C3CCC(CNS(=O)(=O)c4ccc(C)cc4)CC3)CC2)c(OC)c1OC (stereo not given),11.5,1.2,20.1,-3.5,-8.1,56.6*
CCOC(=O)CSc1nc2c(sc(=S)n2Cc2ccco2)c(=O)n1-c1ccc(F)cc1,7.1,40.8,9.1,80.4*,3.0,16.8
Cc1ccc(-c2nnn3c2nc(Cl)c2ccccc23)cc1,x,28.4,x,49.5,-7.1,-11.1
COc1ccccc1NC(=O)N(Cc1ccco1)Cc1cc2cc(C)cc(C)c2[nH]c1=O,13.8,8.9,13.3,14.6,-1.1,29.9
C/C(=N\NC(=O)CN1CCN(c2ccc(F)cc2)CC1)c1ccco1,-3.9,-0.2,0.2,-7.2,x,-20.3
CCOC(=O)c1c(C)n(-c2ccc(C)cc2)c2ccc(OCC(O)CNCC3CCCO3)cc12 (stereo not given),5.2,-0.5,8.5,6.9,-11.9,64.1*
N#Cc1c(Cl)nc(N/N=C/c2ccccc2)c(Cl)c1Cl,8.8,37.5,1.0,63.0*,-5.9,-30.1
CCN(CC)C(=O)C1CCCN(Cc2ccc(N(C)C)cc2)C1 (stereo not given),20.5,-7.3,-5.1,-8.4,x,71.5*
COCCN(C(=S)Nc1c(C)cccc1C)C(C)c1cccnc1 (stereo not given),0.3,-51.8*,-20.0,-62.1,-1.7,-2.5
COc1ccc(-n2nc3c(c2NC(=O)CCl)CSC3)cc1,-13.6,6.5,7.0,12.0,3.6,-8.3
Cc1ccc(NC(=O)c2ccc([N+](=O)[O-])o2)cc1S(=O)(=O)N1CCOCC1,-2.6,65.9,8.7,74.8*,-5.9,9.3
Nc1ccccc1-c1nnc(SCC(=O)Nc2ccccc2OC(F)F)[nH]c1=O,4.2,x,-3.6,x,x,x
Cc1ccc([N+](=O)[O-])cc1NC(=O)c1ccc(CSc2ccccc2)cc1,23.1,1.1,-7.0,-15.2,1.6,-2.9
COc1ccccc1NC(=O)Cc1noc(CSc2n[nH]c(N)n2)n1,0.1,-7.3,-10.6,-6.8,-5.8,-2.6
O=C(NCc1ccco1)c1cc2n(n1)C(C(F)(F)F)CC(c1ccc(Cl)c(Cl)c1)N2 (stereo not given),12.0,4.4,0.9,5.2,-13.3,55.4*
NC1=NC(c2cn[nH]c2-c2cccc(F)c2)n2c(nc3ccccc32)N1 (stereo not given),-3.3,-74.5*,0.4,-80.1,-2.6,11.0
Cc1ccccc1CNC(=O)c1ccccc1N(C)S(=O)(=O)c1ccccc1,-16.6,-2.6,-3.6,-13.6,-4.2,-8.0
COc1ccc2sc(N(CCCN(C)C)C(=O)c3ccc(S(=O)(=O)N(C)Cc4ccccc4)cc3)nc2c1,-0.4,-13.5,-15.8,-22.0,x,55.2*
Cc1ccc(Oc2ncccc2C(=O)NC2CCSC2=O)cc1 (stereo not given),-9.0,-16.5,8.5,-11.3,-5.3,-7.3
CC1=C(C(=O)Nc2ccc(Cl)cc2)C(c2cccs2)n2nnnc2N1 (stereo not given),25.0,-4.8,-1.9,2.5,20.1*,35.6
O=C(NCc1ccco1)c1cc2n(n1)C(C(F)(F)F)CC(c1ccc(Br)cc1)N2 (stereo not given),11.8,6.2,3.1,1.8,-7.2,2.3
CCCN1CCC(=O)N(CCN=[N+]=[N-])CC1,1.1,-3.0,4.2,-5.7,-1.6,-9.9
CCOc1ccc(C(=O)NCc2ccncc2)cc1OCC,15.1,-61.3*,6.0,-63.8,1.8,-15.6
COc1nc(C)ccc1-c1noc(-c2cccs2)n1,-183.3,21.5,-121.2,61.7*,4.6,24.8
CC[C@@H]1CCCCc2ccccc2[C@@H](C(=O)C[C@@H](O)CC(C)=O)OC1=O,2.9,x,-12.6,x,x,x
SMILES,697 NFkB inh,HSF1 inh,Jurkat NFkB inh,HSF1 activator,GPR7 antag,T cruzi inh
COc1ccc(OCC(O)Cn2c(=N)n(CCN3CCOCC3)c3ccccc32)cc1 (stereo not given),0.1,-6.3,-6.6,-4.9,-8.7,8.9
CN(C(=O)c1ccco1)c1nc(-c2ccccc2)cs1,-159.0,32.4,-119.4,75.9*,-1.1,-6.3
CC(=O)N(/N=C1\Sc2ccccc2C1=O)c1ccc(C)cc1C,-207.0,-85.5*,1.8,-89.0,6.6,-15.6
COc1ccc(CCNC(=O)Nc2ccccc2[N+](=O)[O-])cc1,-26.6,10.7,-41.5,20.2,-11.5,0.6
CC(C)CN(C(=O)CN1C(=O)NC2(CCc3ccccc32)C1=O)C1CCS(=O)(=O)C1 (stereo not given),8.1,x,-6.2,x,x,x
CCCS/C(N)=N/N=C/c1ccccc1O,-86.0,13.3,-57.2,55.8*,-1.0,-13.3
Cc1ccc(-n2nnnc2C(Cl)c2nnnn2-c2ccc(C)cc2)cc1,x,1.9,x,33.3,-9.8,55.0*
CCCCC(=O)/C=C/n1c(=S)oc2ccccc21,-64.2,176.0,0.0,216.9*,-15.7,33.2
NC(=O)N/N=C/c1cccc(OCc2ccc(F)cc2)c1,1.5,-73.6*,-6.2,-78.4,3.9,-7.0
Cc1[nH]nc2c1C(c1cc(Br)cs1)C(C#N)=C(N)O2 (stereo not given),-15.7,65.2,8.3,69.6*,2.4,-0.3
COc1ccc(C2CC(c3ccccc3)=NN2C(=O)COC(=O)c2cc(S(=O)(=O)N3CCOCC3)ccc2F)cc1 (stereo not given),-13.7,6.3,3.5,10.1,20.9*,16.7
CN=C(Nc1cccnc1)c1ccccc1,5.7,-0.5,2.7,3.7,-13.6,-5.4
O=C(Nc1ccc2nsnc2c1)N1CCCCC1,-1.1,-1.6,-1.2,0.3,6.0,-0.6
CC(C)C[C@H]1CN=C(Nc2ccccc2)N1CC1CCC1,-46.3,-5.5,-31.2,-13.2,11.6,3.5
COc1cccc(-c2nc(-c3ccccn3)no2)c1,-41.3,-10.2,19.8,-12.2,2.4,0.0
Cc1cccc(NC(=S)N/N=C/c2ccc([N+](=O)[O-])s2)c1,1.3,-30.6,-20.0,-32.7,1.7,51.9
CC(C)NCC(O)COCc1ccc(Cl)cc1 (stereo not given),19.6,17.1,-3.2,52.9*,10.1,3.3
O=C1C2CCCN2c2ccc(S(=O)(=O)N3CCOCC3)cc2N1Cc1cccc(C(F)(F)F)c1 (stereo not given),-4.9,-85.3*,-5.8,-88.1,-7.8,13.4
Cn1c(=O)c2c(nc(Br)n2Cc2ccccc2Cl)n(C)c1=O,-15.7,14.0,-18.3,5.5,19.3*,0.5
CCOc1cc(/C=C/c2nc3cc(C)c(C)cc3s2)ccc1OCC(=O)N1CCOCC1,-10.1,13.2,-13.3,29.1,-10.1,10.9
